Xi reactivation: activators of X-chromosome reactivation in mouse fibroblasts; actives 0.055% (n = 360,000); XiGFP mouse fibroblasts, % GFP-positive cells imaging, 3 d; cells co-treated with 5-aza-dC sensitizer; scaled so ellipticine positive control = 100%; activation, % at 7.58 µM;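 active means mean normalized replicate activation at least 10% and every replicate at or above 10%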;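 further: 0% = median of on-plate neutral control wells and 100% = ellipticine 6 µM median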
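Assay system – SV40-immortalized XiGFP fibroblast cells, line 68-5-11 · Buffer or medium – DMEM supplemented with 5-aza-dC as sensitizing agent · Dosing – one concentration, pinned · Benchmarks – positive control ellipticine, 6 µM final · Times – 3 days compound exposure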
MITF TRPM1 HTS: MITF TRPM1 promoter activation in melanoma cells | AID 588334 | actives 0.75% (n = 300,000) | activation, % at 12.5 µM | SK-MEL-5 TRPM1-promoter luciferase, 24 h; % of positive control, neutral wells = 0;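 active means mean activation of at least 80% with every replicate also reaching 80%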;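 further: 0% = neutral control wells and 100% = parthenolide positive control wells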
Casp6 inh: inhibitors of human caspase-6; P55212; purified caspase-6, Z-VEID-R110 cleavage fluorescence; inhibition, % at 12.5 µM; actives 0.53% (n = 350,000);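 active means mean inhibition across replicates at least about 35%, with every replicate also reaching that limit, limit read from the data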;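 further: 0% = median of neutral control wells and 100% = no fluorescence left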
NSD2 HMT inh: NSD2 (human) methyltransferase inhibition; O96028; NSD2 peptide methylation, AlphaScreen, 120 min; inhibition, % at 12.5 µM; actives 0.54% (n = 310,000); in the data active means inhibition above about 50%
Target sequence (O96028 whole entry, looked up): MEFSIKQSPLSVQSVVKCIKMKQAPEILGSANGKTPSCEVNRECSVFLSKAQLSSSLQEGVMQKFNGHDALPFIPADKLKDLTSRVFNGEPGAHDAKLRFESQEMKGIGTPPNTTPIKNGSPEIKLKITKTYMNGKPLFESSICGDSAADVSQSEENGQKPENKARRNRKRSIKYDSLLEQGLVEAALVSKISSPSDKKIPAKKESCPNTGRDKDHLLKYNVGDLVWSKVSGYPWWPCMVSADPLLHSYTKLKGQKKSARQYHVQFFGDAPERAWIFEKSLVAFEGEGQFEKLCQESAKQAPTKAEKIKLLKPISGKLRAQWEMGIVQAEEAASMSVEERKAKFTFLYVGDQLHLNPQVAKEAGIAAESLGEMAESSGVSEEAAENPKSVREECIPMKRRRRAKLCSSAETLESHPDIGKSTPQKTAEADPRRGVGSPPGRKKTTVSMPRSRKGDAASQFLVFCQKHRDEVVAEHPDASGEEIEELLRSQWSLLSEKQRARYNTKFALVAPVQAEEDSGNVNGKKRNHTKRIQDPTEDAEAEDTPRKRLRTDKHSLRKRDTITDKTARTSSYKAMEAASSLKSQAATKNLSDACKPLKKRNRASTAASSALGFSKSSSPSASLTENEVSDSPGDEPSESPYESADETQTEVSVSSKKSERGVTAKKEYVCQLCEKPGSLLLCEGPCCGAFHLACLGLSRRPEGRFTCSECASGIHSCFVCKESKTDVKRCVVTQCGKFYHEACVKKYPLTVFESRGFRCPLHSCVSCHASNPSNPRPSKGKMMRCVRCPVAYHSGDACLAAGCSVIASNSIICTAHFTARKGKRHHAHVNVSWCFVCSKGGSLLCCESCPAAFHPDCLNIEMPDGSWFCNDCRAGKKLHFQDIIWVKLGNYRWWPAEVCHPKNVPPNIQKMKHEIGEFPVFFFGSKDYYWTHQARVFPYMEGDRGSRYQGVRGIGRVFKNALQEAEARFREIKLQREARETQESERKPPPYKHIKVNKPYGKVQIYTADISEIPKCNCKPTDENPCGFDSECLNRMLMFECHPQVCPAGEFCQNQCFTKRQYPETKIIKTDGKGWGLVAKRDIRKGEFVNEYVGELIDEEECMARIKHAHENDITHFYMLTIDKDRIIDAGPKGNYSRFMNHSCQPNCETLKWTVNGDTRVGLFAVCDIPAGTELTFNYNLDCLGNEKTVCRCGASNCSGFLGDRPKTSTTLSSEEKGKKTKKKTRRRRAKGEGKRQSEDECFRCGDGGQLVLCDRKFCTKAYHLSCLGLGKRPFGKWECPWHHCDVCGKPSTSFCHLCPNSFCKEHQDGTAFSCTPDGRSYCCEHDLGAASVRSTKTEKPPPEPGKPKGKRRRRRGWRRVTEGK
Wnt act: Wnt/beta-catenin pathway activation | Wnt/beta-catenin reporter cell assay, activator, plate reader | activation, % at 9.35 µM | actives 1.2% (n = 300,000); in the data active means activation above about 30%, passing the limit was not always enough;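 further: 0% = neutral control wells and 100% = positive control wells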
esBAF inh: SWI/SNF esBAF complex inhibition; mouse ES cells, Bmi1-luciferase knock-in reporter, 24 h; 100% = twice the neutral-well signal; reporter increase, % at 12.5 µM; actives 2% (n = 350,000); AID 602393; in the data active means activation above about 40%;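 further: 0% = median of the plate's neutral control wells and 100% = double that signal; a rise in the Bmi1 reporter signal indicates esBAF inhibition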
* hit, by the source's call; ? = inconclusive; · = no result given. Compounds with a hit are over-represented: about 3% of the library has one in this group of screens.

SMILES	Xi reactivation	MITF TRPM1 HTS	Casp6 inh	NSD2 HMT inh	Wnt act	esBAF inh
CCC(=O)N1CCCCN2[C@@H](CO)[C@H](c3ccc(C#Cc4ccccc4F)cc3)[C@@H]2C1	-0.1	·	-2.3	·	·	1.3
COc1ccc(C(=O)OCC(=O)c2cc(OC)ccc2OC)c(OC)c1	·	20.9	·	-1.1	·	17.8
COc1ccc(NC(=O)Nc2ccccc2SC)cc1	0.0	34.9	0.7	1.6	39.6*	28.3
O=C(C[C@H]1CC[C@H]2[C@@H](COC[C@H](O)CN2S(=O)(=O)c2ccc(Cl)cc2)O1)NCCN1CCCCC1	0.1	·	1.9	·	·	·
O=C(Nc1ccc(N2CCCC2)c(Cl)c1)c1cccnc1	·	?	·	1.9	6.9	48.7*
CN(C)/C=N/c1nc(-c2ccc3c(c2)OCO3)cs1	0.0	76.1	-0.4	-31.0	70.9*	22.2
COc1ccc(Br)cc1C1CC(=O)N2CN(C)CSC2=C1C#N (configuration not stated)	-0.3	·	35.4*	·	-3.9	-8.9
CC(C)c1ccc(NC(=O)c2cccc(Br)c2)cc1	-0.1	70.8	-1.5	·	55.9*	·
COc1ccccc1OCCNC(=O)c1ccc2c(c1)CCC2	0.2	?	1.0	9.8	14.4	49.0*
Cc1ccc(NC(=O)C2C3/C=C\CCCCC32)cc1 (configuration not stated)	0.6	93.6*	-0.6	0.6	15.7	·
O=C(Nc1ccccc1)OCCOc1ccccc1	·	52.3	·	-9.1	·	52.1*
COc1ccccc1C#Cc1cnc2c(c1)C(=O)N([C@H](C)CO)C[C@@H](C)[C@H](CN(C)C(=O)c1ccc3c(c1)OCO3)O2	-0.3	·	-1.1	·	·	-1.0
O=C(NC(=S)Nc1ccc(Cl)cn1)c1cccs1	·	15.5	·	-1.0	16.6	72.0*
COc1cccc(C(=O)Nc2ccc(NC(=O)c3ccco3)nc2)c1	·	93.0*	·	0.7	·	58.9*
CO[C@@H]1CN(C)C(=O)c2ccc(NS(C)(=O)=O)cc2OC[C@@H](C)N(C(=O)NC(C)C)C[C@H]1C	0.0	·	-3.3	·	·	0.9
COc1ccc(-n2nnnc2SCC(=O)c2cccc(OC)c2)cc1	·	12.7	-0.7	-2.0	1.7	0.1
O=C(C[C@@H]1CC[C@@H](NS(=O)(=O)c2ccc(F)cc2)[C@@H](CO)O1)NC1CCCCC1	0.1	·	-0.6	·	·	7.7
COc1ccc(NC(=O)c2cc(C)on2)cc1	·	75.3	-0.4	-2.2	34.0*	37.6
COc1ccc(/C=C/c2cc(O)cc(O[C@@H]3O[C@H](CO)[C@@H](O)[C@H](O)[C@H]3O)c2)cc1O	0.0	·	1.9	·	72.3*	-24.5
CCC[C@@H](CN1CCC[C@H]1CN1C(N)=NC[C@@H]1Cc1ccccc1)N1C[C@@H](Cc2ccccc2)N(CCc2ccc(Cl)c(Cl)c2)C1=N	-0.1	11.0	44.7*	·	0.7	-22.2
COc1ccc(NC(=O)c2ccc(C)cc2)cc1	0.2	42.3	0.7	6.6	9.3	-29.7
COc1ccc(-c2cc(-c3ccccc3O)[nH]n2)cc1OC	·	·	·	-7.7	·	86.9*
COc1ccc(S(=O)(=O)N(C)C[C@@H]2OCCCC[C@@H](C)Oc3ccc(NS(=O)(=O)c4ccc(F)cc4)cc3C(=O)N([C@@H](C)CO)C[C@H]2C)cc1	0.2	·	1.6	·	·	27.5
COc1ccc(S(=O)(=O)Nc2ccc3c(c2)C(=O)N([C@@H](C)CO)C[C@@H](C)[C@H](CN(C)C(=O)CCCN(C)C)OCCCC[C@@H](C)O3)cc1	-0.5	·	-0.2	·	·	7.7
CC(C)OCCOc1ccc2oc(-c3ccco3)cc(=O)c2c1	-0.1	53.0	35.0*	0.0	2.8	?
SMILES	Xi reactivation	MITF TRPM1 HTS	Casp6 inh	NSD2 HMT inh	Wnt act	esBAF inh
Cc1cnc(C=NNC(N)=S)c2cccc(N)c12	0.0	·	66.4*	36.6	-3.0	·
COc1ccccc1-c1cnc(C(O)c2ccc(C)cc2)[nH]1 (configuration not stated)	-0.1	·	2.4	4.9	0.7	54.6*
COc1ccc(Cl)c(-c2cc(C(=O)NCc3ccc(C(F)(F)F)cc3)[nH]n2)c1	0.2	·	1.2	-0.8	0.3	3.0
Cc1cccc(/C=C/C(=O)c2ccc(N3CCOCC3)cc2)c1	0.2	·	-0.7	1.9	-3.1	·
O=C(/C=C(\Nc1cccc(Cl)c1)c1ccccc1)c1ccccc1	0.4	·	-1.5	·	25.7	·
O=C(/C=C/c1ccc2c(c1)OCO2)Nc1nncs1	0.3	·	0.4	-3.8	61.5*	·
Nc1c(C(=O)c2ccc(Br)cc2)oc2ccccc12	-0.1	16.5	-1.3	-1.8	9.0	·
CC(=O)c1c(C)[nH]c(C(=O)Nc2cccc(C)c2C)c1C	0.1	1.1	0.3	-0.2	0.5	7.2
O=C(Nc1ccc(Nc2ccccc2)cc1)c1ccc(Br)o1	·	41.1	·	28.5	29.5	56.9*
O=C(C[C@H]1C[C@@H]2c3cc(NC(=O)NC4CCCC4)ccc3O[C@@H]2[C@H](CO)O1)NCc1ccncc1	0.2	·	1.1	·	·	-0.2
O=C(CSCc1c(F)cccc1F)Nc1ccccc1	0.1	·	-0.3	-3.5	7.6	51.4*
CCC(C)NC(=O)c1ccc2c(SCC(=O)O)c3c(nc2c1)CCCC3 (configuration not stated)	0.0	5.2	·	2.3	-5.8	3.7
C[C@@H]1CN([C@@H](C)CO)S(=O)(=O)c2ccc(-c3ccc(C(=O)N(C)C)cc3)cc2O[C@H]1CN(C)C(=O)C1CC1	-0.3	·	·	·	·	·
Cc1ccccc1CN(C)C(=O)COC(=O)CSc1ccc([N+](=O)[O-])cc1	0.0	8.2	71.0*	3.7	-1.9	4.2
O=C(Nc1ccccc1OC(=O)c1ccc(Cl)cc1)c1ccc(Cl)cc1	0.1	15.7	1.0	-0.6	?	65.0*
C/C=C/c1ccccc1[C@@H]1[C@H](C#N)N(C(=O)c2cccnc2)[C@H]1CO	0.0	·	·	·	·	·
Oc1ccccc1/C=N/Nc1cccc2cccnc12	·	·	·	1.4	67.2*	49.8*
Nc1nc(-c2ccccc2)nn1C(=O)c1ccco1	1.9	-4.3	4.0	8.2	0.1	·
Cc1cc(C(=O)Nc2cccc3c2O[C@@H](CN(C)C(=O)Nc2ccccc2)[C@@H](C)CN([C@H](C)CO)C3=O)n(C)n1	-0.1	·	1.9	·	·	5.3
O=S(=O)(c1cccc(-n2cnnn2)c1)N1CCOCC1	·	-13.5	·	-0.6	·	2.5
C[C@H](CO)N1C[C@H](C)[C@H](CN(C)Cc2ccc(Cl)c(Cl)c2)Oc2c(NS(C)(=O)=O)cccc2C1=O	0.0	·	2.6	·	·	-6.4
Oc1c(Cl)c(Cl)c2ncccc2c1Cl	-0.1	6.0	3.6	3.0	-3.2	3.1
O=C(Nc1ccc(N2CCOCC2)cc1)c1cc2ccccc2o1	·	72.1	·	1.0	·	46.1*
COc1cc(CC(=O)OCC(=O)c2c[nH]c3ccccc23)cc(OC)c1OC	0.5	-18.3	3.2	-0.6	-0.4	-7.1
Cc1ccc(C(=O)Cn2cncn2)cc1	16.1*	10.9	1.4	-2.7	13.3	-4.0
